In ChEMBL document CHEMBL5331111, “Synthetic Biology Facilitates Semisynthetic Development of Type V Glycopeptide Antibiotics Targeting Vancomycin-Resistant Enterococcus” (J Med Chem, 2023):
Activity calls are given as the source filed them.

Experiments:
Enterococcus faecium [1] = assay: Antibacterial activity against Enterococcus faecium WCC 0587 assessed as inhibition of bacterial growth by Mueller-Hinton broth based assay; format: functional
Enterococcus faecium [2] = assay: Antibacterial activity against Enterococcus faecium WCC 0516 assessed as inhibition of bacterial growth by Mueller-Hinton broth based assay; format: functional
[3] = system: Mycobacteroides abscessus; assay: Antimycobacterial activity against Mycobacterium abscessus ATCC 19977 assessed as inhibition of bacterial growth measured after 2 days by resazurin dye based analysis; format: functional; conditions: ATCC 19977, 48 h, time 2 day
Outline: (§1)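 Cultured in 7H9 with 0.2% glycerol, 10% OADC and 0.05% Tween-80. Inoculum diluted to ~5 × 10^5 CFU/mL and confirmed at 3–8 × 10^5 by plating on 7H10 agar. Growth read at 2 days, then 30 μg/mL resazurin added for one more day. Values averaged from at least two experiments.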

Enterococcus faecium [4] = assay: Antibacterial activity against Enterococcus faecium WCC 0558 assessed as inhibition of bacterial growth by Mueller-Hinton broth based assay; format: functional
[5] = system: Mycobacterium tuberculosis; assay: Antimycobacterial activity against Mycobacterium tuberculosis H37Ra assessed as inhibition of bacterial growth measured after 7 days by resazurin dye based analysis; format: functional; conditions: 168 h, time 7 day
Outline: (§2)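 Strains grown in 7H9 broth with 0.2% glycerol, 10% OADC and 0.05% Tween-80. Inoculum was about 5 × 10^5 CFU/mL, checked by plating on 7H10/OADC agar to be 3–8 × 10^5. Read at 2 days for M. smegmatis and 7 days for M. tuberculosis H37Ra, M. bovis and M. avium. Resazurin 30 μg/mL was then added for one further day. Values are averages of at least two experiments.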

Enterococcus faecium [6] = assay: Antibacterial activity against Vancomycin-resistant Enterococcus faecium ATCC 700221 infected in cyclophosphamide induced neutropenic thigh infection CD-1 mouse model assessed as reduction in blood bacterial load at 100 mg/kg, ip qid measured after 24 hrs post-infection; format: functional
Outline: (§3)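 Female CD-1 mice, 6–10 weeks old, made neutropenic with i.p. cyclophosphamide (150 mg/kg day 4, 100 mg/kg day 1). About 1 × 10^6 CFU of E. faecium ATCC 700221, grown in BHI with vancomycin, were injected into each thigh. Dosing was i.p. at 1, 3, 5 and 20 h post-infection, in PEG400/DMSO/H₂O (45/5/50) vehicle, with vehicle controls. Mice were euthanized at 24 h.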

Enterococcus faecium [7] = assay: Antibacterial activity against Enterococcus faecium WCC 0534 assessed as inhibition of bacterial growth by Mueller-Hinton broth based assay; format: functional
Bacillus subtilis = assay: Antibacterial activity against Bacillus subtilis 168 assessed as reduction in bacterial growth by Mueller-Hinton broth based assay; format: functional
Outline: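 Broth MIC by standard procedure in Mueller-Hinton broth, for both B. subtilis 168 and S. aureus ATCC 33591.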

Enterococcus gallinarum = assay: Antibacterial activity against vancomycin-resistant Enterococcus gallinarum ATCC 49573 assessed as inhibition of bacterial growth by Mueller-Hinton broth based assay; format: functional
Enterococcus faecium [8] = assay: Antibacterial activity against Vancomycin-resistant Enterococcus faecium ATCC 700221 infected in cyclophosphamide induced neutropenic thigh infection CD-1 mouse model assessed as reduction in weight loss at 100 mg/kg, ip qid measured after 24 hrs post-infection; format: functional, organism-based; outline: as §3
Enterococcus faecium [9] = assay: Antibacterial activity against Enterococcus faecium WCC 0491 assessed as inhibition of bacterial growth by Mueller-Hinton broth based assay; format: functional
Enterococcus faecium [10] = assay: Antibacterial activity against vancomycin-resistant Enterococcus faecium ATCC 700221 assessed as inhibition of bacterial growth by Mueller-Hinton broth based assay; format: functional
Enterococcus faecium [11] = assay: Antibacterial activity against Enterococcus faecium WCC 0537 assessed as inhibition of bacterial growth by Mueller-Hinton broth based assay; format: functional
Enterococcus faecium [12] = assay: Antibacterial activity against Enterococcus faecium WCC 0492 assessed as inhibition of bacterial growth by Mueller-Hinton broth based assay; format: functional
Enterococcus faecium [13] = assay: Antibacterial activity against Enterococcus faecium WCC 0553 assessed as inhibition of bacterial growth by Mueller-Hinton broth based assay; format: functional
Enterococcus faecium [14] = assay: Antibacterial activity against Vancomycin-resistant Enterococcus faecium ATCC 700221 infected in cyclophosphamide induced neutropenic thigh infection CD-1 mouse model assessed as increase in survival rate at 100 mg/kg, ip qid measured after 24 hrs post-infection; format: functional, organism-based; outline: as §3
Enterococcus faecium [15] = assay: Antibacterial activity against Enterococcus faecium WCC 0496 assessed as inhibition of bacterial growth by Mueller-Hinton broth based assay; format: functional
Enterococcus faecium [16] = assay: Antibacterial activity against Enterococcus faecium WCC 0499 assessed as inhibition of bacterial growth by Mueller-Hinton broth based assay; format: functional
Enterococcus faecalis = assay: Antibacterial activity against vancomycin-resistant Enterococcus faecalis ATCC 51299 assessed as inhibition of bacterial growth by Mueller-Hinton broth based assay; format: functional
Enterococcus faecium [17] = assay: Antibacterial activity against vancomycin-resistant Enterococcus faecium WCC 0541 assessed as inhibition of bacterial growth by Mueller-Hinton broth based assay; format: functional
[18] = Hemolytic activity in human RBC incubated for 1 hr by absorbance based analysis; format: toxicity, cell-based, Erythrocyte; conditions: red blood cells (erythrocytes)
Outline: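 Human K2-EDTA blood RBCs washed twice in 150 mM NaCl, resuspended in PBS pH 7.4, then diluted 1:50. Incubated with compound at 1% final DMSO for 1 h at 37 °C and pelleted at 500g for 5 min. Supernatant absorbance read at 540 nm. Controls were DMSO-only and a Triton X-100 dilution series (20% to 0.02%).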

[19] = Toxicity in cyclophosphamide induced neutropenic thigh infection CD-1 mouse model infected with Vancomycin-resistant Enterococcus faecium ATCC 700221 assessed as change in thigh weight at 100 mg/kg, ip qid measured after 24 hrs post-infection; format: organism-based; conditions: in vivo; outline: as §3
Enterococcus faecium [20] = assay: Antibacterial activity against Enterococcus faecium WCC 0506 assessed as inhibition of bacterial growth by Mueller-Hinton broth based assay; format: functional
[21] = Antimycobacterial activity against Mycobacterium avium subsp. avium ATCC 25291 assessed as inhibition of bacterial growth measured after 7 days by resazurin dye based analysis; format: functional; conditions: ATCC 25291, 168 h, time 7 day; outline: as §2
Enterococcus faecium [22] = assay: Antibacterial activity against Enterococcus faecium WCC 0545 assessed as inhibition of bacterial growth by Mueller-Hinton broth based assay; format: functional
[23] = Cytotoxicity against HEK293 cells assessed as inhibition of cell growth incubated for 48 hrs by Cell-Titer Glo reagent based analysis; format: toxicity; conditions: human
Outline: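 HEK293 cells seeded at 7500 cells/well in DMEM with 10% FBS, 2 mM glutamine and pen/strep, and left 18 h at 37 °C under 5% CO2. Compound then added at 1% final DMSO and incubated 48 h. Viability read by CellTiter-Glo luminescence and normalized to DMSO-only wells. Curves fitted by 4PL constrained to 0–1.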

[24] = system: Mycolicibacterium smegmatis; assay: Antimycobacterial activity against Mycobacterium smegmatis MC2 155 assessed as inhibition of bacterial growth measured after 2 days by resazurin dye based analysis; format: functional; conditions: MC2 155, 48 h, time 2 day; outline: as §2
Enterococcus faecium [25] = assay: Antibacterial activity against Enterococcus faecium WCC 0502 assessed as inhibition of bacterial growth by Mueller-Hinton broth based assay; format: functional
[26] = Toxicity in cyclophosphamide induced neutropenic thigh infection CD-1 mouse model infected with Vancomycin-resistant Enterococcus faecium ATCC 700221 assessed as change in spleen weight at 100 mg/kg, ip qid measured after 24 hrs post-infection; format: organism-based; conditions: in vivo; outline: as §3
Enterococcus faecium [27] = assay: Antibacterial activity against Enterococcus faecium WCC 0528 assessed as inhibition of bacterial growth by Mueller-Hinton broth based assay; format: functional
[28] = system: Mycolicibacterium fortuitum; assay: Antimycobacterial activity against Mycobacterium fortuitum ATCC 6891 assessed as inhibition of bacterial growth measured after 2 days by resazurin dye based analysis; format: functional; conditions: ATCC 6891, 48 h, time 2 day; outline: as §1
Enterococcus faecium [29] = assay: Antibacterial activity against Enterococcus faecium WCC 0495 assessed as inhibition of bacterial growth by Mueller-Hinton broth based assay; format: functional
Enterococcus faecium [30] = assay: Antibacterial activity against Enterococcus faecium WCC 0586 assessed as inhibition of bacterial growth by Mueller-Hinton broth based assay; format: functional
Enterococcus faecium [31] = assay: Antibacterial activity against Enterococcus faecium WCC 0533 assessed as inhibition of bacterial growth by Mueller-Hinton broth based assay; format: functional
Enterococcus faecium [32] = assay: Antibacterial activity against Enterococcus faecium WCC 0498 assessed as inhibition of bacterial growth by Mueller-Hinton broth based assay; format: functional

CN(C)CCCNC(=O)[C@@H]1NC(=O)[C@@H]2Cc3ccc(cc3)Oc3cc4cc(c3O)-c3ccc5c(c[nH]c5c3)C[C@@H](NC(=O)C(NC(=O)CCCCCN)c3ccc(O)cc3)C(=O)N[C@H](c3ccc(O)cc3)C(=O)N[C@H]4C(=O)N[C@@H](C(=O)N2C)c2ccc(cc2)Oc2cc1ccc2O (stereo not given in full)
> 256 µg/mL: IC50 at 1 h [18] | IC50 at 48 h [23]
Non-Toxic: Activity [19] | Activity [26]
1 µg/mL: MIC (Enterococcus faecium [1]) | MIC (Enterococcus faecium [4]) | MIC (Bacillus subtilis) | MIC (Enterococcus faecium [9]) | MIC (Enterococcus faecium [13]) | MIC (Enterococcus faecium [15]) | MIC (Enterococcus faecium [16]) | MIC (Enterococcus faecalis) | MIC (Enterococcus faecium [17]) | MIC (Enterococcus faecium [20]) | MIC (Enterococcus faecium [25]) | MIC (Enterococcus faecium [27]) | MIC (Enterococcus faecium [29]) | MIC (Enterococcus faecium [30])
32 µg/mL: MIC [5]
active: Activity (Enterococcus faecium [8]) | Activity (Enterococcus faecium [14])
3 CFU/g: log(activity) (Enterococcus faecium [6])
> 128 µg/mL: MIC [21]
2 µg/mL: MIC [3] | MIC (Enterococcus gallinarum) | MIC (Enterococcus faecium [11]) | MIC (Enterococcus faecium [12]) | MIC (Enterococcus faecium [22]) | MIC [28] | MIC (Enterococcus faecium [32])
0.5 µg/mL: MIC (Enterococcus faecium [2]) | MIC (Enterococcus faecium [7]) | MIC (Enterococcus faecium [10]) | MIC [24] | MIC (Enterococcus faecium [31])

NNC(=O)c1ccncc1 [ISONIAZID]
0.063 µg/mL: MIC [5]
> 128 µg/mL: MIC [3] | MIC [21]
4 µg/mL: MIC [24] | MIC [28]
